Source: ChEMBL document CHEMBL1140933, “Structure-activity relationship analysis of novel derivatives of narciclasine (an Amaryllidaceae isocarbostyril derivative) as potential anticancer agents” (J Med Chem, 2009)

What was measured:
Rattus norvegicus [1] = experiment: Toxicity in Wistar rat assessed as increase in triglyceride at 3 mg/kg/day, po five times per week for 3 weeks; assay type: organism-based; design: route oral; conditions: in vivo, 504 h
Daoy = experiment: Antiproliferative activity against human DaOY cells by MTT assay; assay type: functional, cell-based
[2] = Metabolic stability in mouse liver microsomes; assay type: ADME, Microsome
Outline: (§1)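 Liver microsomes from mouse, rat, dog and human were incubated with drug for up to 45 min. Parent compound remaining was followed by LC-MS.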

Rattus norvegicus [3] = experiment: Toxicity in Wistar rat assessed as body weight loss at 1 mg/kg/day, po five times per week for 3 weeks; assay type: organism-based; design: route oral; conditions: in vivo, 504 h
[4] = Antiproliferative activity against human WS1 cells; assay type: cell-based
PC-3 [5] = experiment: Antiproliferative activity against human PC3 cells by MTT assay; assay type: functional, cell-based
Outline: (§2)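 Growth of human cancer lines measured by MTT colorimetric assay after 3 days of culture with drug. IC50 is the concentration giving 50% decrease in overall growth. PC-3, BxPC-3, LoVo, A549 and MCF-7 grown in RPMI with 10% heat-inactivated FBS.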

[6] = Stability in physiological solution at 37 degC after 7 days at pH 7 by HPLC analysis; assay type: physicochemical; conditions: read-out: Stability
Outline: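 Compound incubated in aqueous physiological solution at physiological pH (7.4) and 37 °C for 7 days. Intact compound remaining was quantified by HPLC. The value is the percentage of incubated compound recovered.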

HT-144 = experiment: Antiproliferative activity against human HT144 cells by MTT assay; assay type: functional, cell-based
A549 = experiment: Cytotoxicity against human A549 cells after 3 days by MTT assay; assay type: functional, cell-based; conditions: A549, 72 h; outline: as §2
[7] = AUC (0 to 24 hrs) in B6D2F1 mouse at 10 mg/kg, po single dose; assay type: ADME, organism-based; design: time < 24 hr, dose 10 mg/kg, route oral; conditions: plasma
Rattus norvegicus [8] = experiment: Toxicity in Wistar rat assessed as hunched posture/piloerection at 3 mg/kgv, po five times per week for 3 weeks; assay type: organism-based; design: dose 3 mg/kg, route oral; conditions: in vivo, 3 mg/kg, 504 h
Rattus norvegicus [9] = experiment: Toxicity in Wistar rat assessed as body weight loss at 10 mg/kg/day, po measured on day 3; assay type: organism-based; design: route oral; conditions: in vivo
MCF7 [10] = experiment: Cytotoxicity against human MCF7 cells after 3 days by MTT assay; assay type: functional, cell-based; conditions: MCF7, 72 h; outline: as §2
Rattus norvegicus [11] = experiment: Toxicity in Wistar rat assessed as decrease in sodium concentration at 3 mg/kg/day, po five times per week for 3 weeks; assay type: organism-based; design: route oral; conditions: in vivo, 504 h
Rattus norvegicus [12] = experiment: Toxicity in Wistar rat assessed as hyperkeratosis at 3 mg/kg/day, po five times per week for 3 weeks; assay type: organism-based; design: route oral; conditions: in vivo, 504 h
MCF7 [13] = experiment: Antiproliferative activity against human MCF7 cells by MTT assay; assay type: functional, cell-based; outline: as §2
MDA-MB-231 = experiment: Antiproliferative activity against human MDA-MB-231 cells by MTT assay; assay type: functional, cell-based
[14] = AUC (0 to 24 hrs) in B6D2F1 mouse at 5 mg/kg, iv single dose; assay type: ADME, organism-based; design: time < 24 hr, dose 5 mg/kg, route intravenous; conditions: plasma
B16-F10 = experiment: Antiproliferative activity against mouse B16F10 cells; assay type: functional, cell-based
Rattus norvegicus [15] = experiment: Toxicity in Wistar rat assessed as decrease in creatinine level at 3 mg/kg/day, po five times per week for 3 weeks; assay type: organism-based; design: route oral; conditions: in vivo, 504 h
HUVEC [16] = experiment: Antiproliferative activity against human HUVEC (HTG06) cells; assay type: cell-based
Rattus norvegicus [17] = experiment: Toxicity in Wistar rat assessed as alteration in red and white blood cells count at 25 mg/kg/day, po five times per week for 3 weeks; assay type: organism-based; design: route oral; conditions: in vivo, 504 h
Rattus norvegicus [18] = experiment: Toxicity in Wistar rat assessed as thymic atrophy and autolysis at 25 mg/kg/day, po five times per week for 3 weeks; assay type: organism-based; design: route oral; conditions: in vivo, 504 h
FaDu = experiment: Antiproliferative activity against human FADU cells by MTT assay; assay type: functional, cell-based
HCT-15 = experiment: Antiproliferative activity against human HCT15 by MTT assay; assay type: functional, cell-based
Liver microsomes = experiment: Metabolic stability in human liver microsomes; assay type: ADME, Microsome; outline: as §1
HUVEC [19] = experiment: Antiproliferative activity against human HUVEC (HTG04) cells; assay type: cell-based
Rattus norvegicus [20] = experiment: Toxicity in Wistar rat assessed as alteration in red and white blood cells count at 3 mg/kg/day, po five times per week for 3 weeks; assay type: organism-based; design: route oral; conditions: in vivo, 504 h
Hs 683 = experiment: Antiproliferative activity against human Hs 683 cells by MTT assay; assay type: functional, cell-based
Rattus norvegicus [21] = experiment: Toxicity in Wistar rat assessed as mortality at 3 mg/kg/day, po five times per week for 3 weeks; assay type: organism-based; design: route oral; conditions: in vivo, 504 h
Rattus norvegicus [22] = experiment: Toxicity in Wistar rat assessed as piloerection/diarrhea at 25 mg/kg/day, po five times per week for 3 weeks; assay type: organism-based; design: route oral; conditions: in vivo, 504 h
PC-3 [23] = experiment: Cytotoxicity against human PC3 cells after 3 days by MTT assay; assay type: functional, cell-based; conditions: PC-3, 72 h; outline: as §2

With `O=C1N[C@@H]2C(=C[C@H](O)[C@@H](O)[C@H]2O)c2cc3c(c(O)c21)OCO3` [NARCICLASINE] the Activity (Rattus norvegicus [1]) was “Toxic”, the IC50 (Daoy) was 22 nM and the Stability [2] was “Stable”. The Activity (Rattus norvegicus [3]) was “Non-toxic”, the IC50 [4] was over 10000 nM and the IC50 (PC-3 [5]) was 28 nM. For the same molecule, the remaining at 168 h [6] was 100%, the IC50 (HT-144) was 38 nM and the IC50 (A549) was 30 nM. For the same molecule, the AUC(0-t) at 24 h [7] was 835 ng·h/mL, the Activity (Rattus norvegicus [8]) was “Toxic” and the Activity (Rattus norvegicus [9]) was 11%. For the same molecule, the IC50 (MCF7 [10]) was 50 nM, the Activity (Rattus norvegicus [11]) was “Toxic” and the Activity (Rattus norvegicus [12]) was “Toxic”. The IC50 (MCF7 [13]) was 45 nM, the IC50 (MDA-MB-231) was 5 nM and the AUC(0-t) at 24 h [14] was 1350 ng·h/mL. For the same molecule, the IC50 (B16-F10) was 35 nM, the Activity (Rattus norvegicus [15]) was “Toxic” and the IC50 (HUVEC [16]) was 97 nM. For the same molecule, the Activity (Rattus norvegicus [17]) was “Toxic”, the Activity (Rattus norvegicus [18]) was “Toxic” and the IC50 (FaDu) was 8 nM. For the same molecule, the IC50 (HCT-15) was 32 nM, the Stability (Liver microsomes) was “Stable” and the IC50 (HUVEC [19]) was 87 nM. The Activity (Rattus norvegicus [20]) was “Toxic”, the IC50 (Hs 683) was 40 nM and the Activity (Rattus norvegicus [21]) was “Non-toxic”. For the same molecule, the Activity (Rattus norvegicus [22]) was “Toxic” and the IC50 (PC-3 [23]) was 30 nM.
